Assay results from ChEMBL document CHEMBL4011654, “Mitochondria-Targeted Lupane Triterpenoid Derivatives and Their Selective Apoptosis-Inducing Anticancer Mechanisms” (J Med Chem, 2017).
Active and inactive are the calls of the source. No cut-off for these calls is given here.

Columns and labels:
K562 [1] = assay: Cytotoxicity against human K562 cells assessed as cell growth inhibition after 48 hrs by MTT assay; format: functional, cell-based; conditions: K562, 48 h
Summary of the method: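 Suspension cells seeded at 5000/well (HL-60 in IMDM, K562 in RPMI, both with 10% FBS) and treated. MTT then added for 4 h at 37 °C; plates centrifuged at 3000 rpm for 30 min, medium removed, DMSO added, OD570 read. IC50 taken as concentration giving 50% growth inhibition; triplicate.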

ECa-109 cell line = assay: Cytotoxicity against human ECA109 cells assessed as cell growth inhibition after 48 hrs by MTT assay; format: functional, cell-based; conditions: ECa-109, 48 h
Summary of the method: (§1)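 Adherent cells seeded at 5000/well, left 16−24 h, then exposed 48 h at 37 °C, 5% CO2 in RPMI with 10% FBS. Medium refreshed, MTT added for 4 h at 37 °C, medium removed, formazan dissolved in DMSO, OD570 read. IC50 taken as concentration inhibiting growth by 50%; triplicate.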

HepG2 = assay: Cytotoxicity against human HepG2 cells assessed as cell growth inhibition after 48 hrs by MTT assay; format: functional, cell-based; conditions: HepG2, 48 h; summary of the method: as §1
L02 = assay: Cytotoxicity against human HL-7702 cells assessed as cell growth inhibition after 48 hrs by MTT assay; format: cell-based; conditions: L02, 48 h; summary of the method: as §1
K562 [2] = assay: Induction of apoptosis in human K562 cells assessed as early apoptotic cells at 0.4 uM after 48 hrs by Annexin V-FITC/propidium iodide-staining based flow cytometric analysis (reference value: 0.92 to 1.45%); format: functional
Summary of the method: (§2)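 K562 seeded at 4 × 10^5 cells/well, 12 h, then exposed 48 h. Cells washed in ice-cold PBS, suspended in binding buffer, stained with annexin V-FITC and PI for 15 min at room temperature in the dark, and read by flow cytometry within 1 h. Cells counted as early/late apoptotic as % of total; n = 3.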

K562 [3] = assay: Induction of apoptosis in human K562 cells assessed as necrotic cells at 0.4 uM after 48 hrs by Annexin V-FITC/propidium iodide-staining based flow cytometric analysis (reference value: 0.13 to 0.27%); format: functional; summary of the method: as §2
K562 [4] = assay: Induction of apoptosis in human K562 cells assessed as viable cells at 0.8 uM after 48 hrs by Annexin V-FITC/propidium iodide-staining based flow cytometric analysis (reference value: 95.75 to 96.56%); format: functional; conditions: K562, 48 h, read-out: Activity; summary of the method: as §2
K562 [5] = assay: Induction of apoptosis in human K562 cells assessed as early apoptotic cells at 0.8 uM after 48 hrs by Annexin V-FITC/propidium iodide-staining based flow cytometric analysis (reference value: 0.92 to 1.45%); format: functional; summary of the method: as §2
K562 [6] = assay: Induction of apoptosis in human K562 cells assessed as late apoptotic cells at 0.8 uM after 48 hrs by Annexin V-FITC/propidium iodide-staining based flow cytometric analysis (reference value: 2.25 to 2.67%); format: functional; summary of the method: as §2
K562 [7] = assay: Induction of apoptosis in human K562 cells assessed as necrotic cells at 0.8 uM after 48 hrs by Annexin V-FITC/propidium iodide-staining based flow cytometric analysis (reference value: 0.13 to 0.27%); format: functional; summary of the method: as §2
K562 [8] = assay: Induction of apoptosis in human K562 cells assessed as viable cells at 1.2 uM after 48 hrs by Annexin V-FITC/propidium iodide-staining based flow cytometric analysis (reference value: 95.75 to 96.56%); format: functional; conditions: K562, 48 h, read-out: Activity; summary of the method: as §2
K562 [9] = assay: Induction of apoptosis in human K562 cells assessed as early apoptotic cells at 1.2 uM after 48 hrs by Annexin V-FITC/propidium iodide-staining based flow cytometric analysis (reference value: 0.92 to 1.45%); format: functional; summary of the method: as §2
K562 [10] = assay: Induction of apoptosis in human K562 cells assessed as late apoptotic cells at 1.2 uM after 48 hrs by Annexin V-FITC/propidium iodide-staining based flow cytometric analysis (reference value: 2.25 to 2.67%); format: functional; summary of the method: as §2
K562 [11] = assay: Decrease in mitochondrial membrane potential in human K562 cells at 1 to 2 uM after 48 hrs by JC-1 staining based fluorescence microscopic analysis; format: functional, cell-based
Summary of the method: (§3)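 K562 seeded at 4 × 10^5 cells/well, after 12 h treated 48 h. Cells washed in ice-cold PBS, loaded with JC-1 ([…]) at 37 °C for 15 min, rinsed, and analysed by flow cytometry (% cells with red aggregates) and fluorescence microscopy (red aggregates vs green monomers).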

K562 [12] = assay: Decrease in mitochondrial membrane potential in human K562 cells after 48 hrs by JC-1 staining based flow cytometry; format: functional, cell-based; summary of the method: as §3
K562 [13] = assay: Induction of mitochondrial membrane depolarization in human K562 cells assessed as cell with intact mitochondrial membrane potential at 1 uM after 48 hrs by JC-1 staining based flow cytometric analysis (reference value: 97.63 to 97.67%); format: functional; summary of the method: as §3
K562 [14] = assay: Induction of mitochondrial membrane depolarization in human K562 cells assessed as cells with mitochondrial membrane potential loss at 1 uM after 48 hrs by JC-1 staining based flow cytometric analysis (reference value: 1.89 to 2.23%); format: functional
K562 [15] = assay: Induction of mitochondrial membrane depolarization in human K562 cells assessed as cells with intact mitochondrial membrane potential at 2 uM after 48 hrs by JC-1 staining based flow cytometric analysis (reference value: 97.63 to 97.67%); format: functional; summary of the method: as §3
K562 [16] = assay: Induction of mitochondrial membrane depolarization in human K562 cells assessed as cells with mitochondrial membrane potential loss at 2 uM after 48 hrs by JC-1 staining based flow cytometric analysis (reference value: 1.89 to 2.23%); format: functional
K562 [17] = assay: Induction of mitochondrial membrane depolarization in human K562 cells assessed as cells with mitochondrial membrane potential loss at 4 uM after 48 hrs by JC-1 staining based flow cytometric analysis (reference value: 1.89 to 2.23%); format: functional
K562 [18] = assay: Induction of apoptosis in human K562 cells assessed as upregulation of cleaved PARP up to 4 uM after 48 hrs by Western blot analysis; format: functional, cell-based
K562 [19] = assay: Induction of apoptosis in human K562 cells assessed as caspase-9 activation at 4 uM after 48 hrs by Western blot analysis relative to control; format: functional
Summary of the method: (§4)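 K562 treated 48 h, then lysed on ice for 30 min; cytosolic and mitochondrial fractions isolated by kit where needed, protein measured by BCA. 60 μg/lane run on SDS-PAGE, transferred to PVDF, blocked in 5% milk/TBST for 4 h. Probed for cytochrome c, caspase-9, caspase-3 (total/cleaved), PARP; alkaline phosphatase secondary.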

K562 [20] = assay: Antitumor activity against CM-Dil-labeled human K562 cells xenografted in wild-type zebrafish embryos assessed as reduction in cell migration at 1 to 2 ug/ml measured after 48 hrs by confocal microscopic analysis; format: functional, cell-based
Summary of the method: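 K562 cells labelled with CM-Dil, suspended in FBS-free medium at (1 × 107)/mL and microinjected into wild-type zebrafish embryos kept at 28 °C in embryonic medium. After 4 h, embryos with the same injection spot were pooled at 15−20 per well and exposed to compound; Taxol served as positive control. At 48 h, confocal imaging gave fluorescent area (migration) and fluorescence intensity (cell number); n = 15.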

K562 [21] = assay: Induction of apoptosis in human K562 cells assessed as decrease in cytochrome c level in mitochondria up to 4 uM after 48 hrs by Western blot analysis; format: functional, cell-based; summary of the method: as §4
K562 [22] = assay: Induction of apoptosis in human K562 cells after 48 hrs by Annexin V-FITC/propidium iodide-staining based flow cytometric analysis; format: functional, cell-based; summary of the method: as §2

C=C(C)[C@@H]1CC[C@]2(COC(=O)CCCC[P+](c3ccccc3)(c3ccccc3)c3ccccc3)CC[C@]3(C)[C@H](CC[C@@H]4[C@@]5(C)CC[C@H](O)C(C)(C)[C@@H]5CC[C@]43C)[C@@H]12.[Br-]
IC50 (K562 [1]): 570 nM
IC50 (ECa-109 cell line): 780 nM
IC50 (HepG2): 1090 nM
IC50 (L02): 6.62 µM
Activity (K562 [2]): 6.68%
Activity (K562 [3]): 0.53%
viability at 0.8 µM (K562 [4]): 63.2%
Activity (K562 [5]): 12.51%
Activity (K562 [6]): 20.57%
Activity (K562 [7]): 3.7%
viability at 1.2 µM (K562 [8]): 45.3%
Activity (K562 [9]): 12.03%
Activity (K562 [10]): 38.25%
Activity (K562 [11]): Active
Activity (K562 [12]): Dose-dependent effect
Activity (K562 [13]): 93.08%
Activity (K562 [14]): 6.47%
Activity (K562 [15]): 82.54%
Activity (K562 [16]): 17.08%
Activity (K562 [17]): 61.4%
Activity (K562 [18]): Active
fold change (FC) (K562 [19]): 1.5
Activity (K562 [20]): Active
Activity (K562 [21]): Active
Activity (K562 [22]): Dose-dependent effect
